# Screening data (PubChem BioAssay)
# Only some compounds are listed: those with a hit (about 1.8% of all), similar ones and a draw of the others.
# NR2E3 ag-1: NR2E3 agonists in two-hybrid cells, primary screen, cell-based, luminescence, CHO-S, Gal4-NCOR/VP16-NR2E3; AID 602229, 2012; inhibition of corepressor binding, % at 3.98 µM; Photoreceptor-specific nuclear receptor (Homo sapiens), Q9Y5X4; 360,000 tested, 0.35% active; luciferase;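 active = inhibition above the mean of all tested compounds plus 3 SD, cut at about 70% in these data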;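 note: higher means lower luciferase signal from less NR2E3 corepressor binding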
# Target sequence (Q9Y5X4 whole entry, looked up, the tested form may be a part): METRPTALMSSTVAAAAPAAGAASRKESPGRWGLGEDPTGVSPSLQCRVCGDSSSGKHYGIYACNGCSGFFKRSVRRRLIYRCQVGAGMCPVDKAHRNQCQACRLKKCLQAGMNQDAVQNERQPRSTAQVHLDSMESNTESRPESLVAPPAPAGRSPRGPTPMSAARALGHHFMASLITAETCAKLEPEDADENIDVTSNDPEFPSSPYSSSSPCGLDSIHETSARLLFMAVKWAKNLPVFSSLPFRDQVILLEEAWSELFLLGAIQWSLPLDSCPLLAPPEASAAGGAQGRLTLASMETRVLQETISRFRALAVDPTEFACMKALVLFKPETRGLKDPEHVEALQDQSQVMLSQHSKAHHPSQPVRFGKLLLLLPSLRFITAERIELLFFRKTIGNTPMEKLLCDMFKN
# GalR3 antag: GalR3 antagonists in HEK293 cells, primary screen, cell-based, fluorescence readout; 360,000 tested, 0.44% active; HEK293 GalR3-CNG cAMP membrane potential fluorescence; galR3 body fused to GalR1 C-terminus; AID 651719, 2012; Galanin receptor type 3 (Homo sapiens), O60755; inhibition, % at 3 µM;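 active = inhibition above the screen-wide average plus 3 SD, cut at about 13% in these data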;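 note: forskolin and galanin both at EC90 stimulate the cells; cAMP rise reported by CNG channel membrane potential dye signal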
# Target sequence (O60755 1-299 limits assumed): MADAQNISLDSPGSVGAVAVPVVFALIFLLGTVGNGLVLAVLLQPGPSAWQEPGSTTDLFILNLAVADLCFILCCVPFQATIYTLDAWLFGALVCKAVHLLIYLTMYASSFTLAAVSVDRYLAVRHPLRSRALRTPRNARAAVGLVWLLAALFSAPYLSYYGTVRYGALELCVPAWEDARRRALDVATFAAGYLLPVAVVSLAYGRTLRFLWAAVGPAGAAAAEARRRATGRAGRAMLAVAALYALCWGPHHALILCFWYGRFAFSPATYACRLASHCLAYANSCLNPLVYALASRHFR
# NR2E3 ag-2: inhibitors of NR2E3-RetCOR corepressor binding, primary screen, NR2E3 agonist project, biochemical, TR-FRET, GST-NR2E3, biotin-RetCOR | inhibition of corepressor binding, % at 4.78 µM | 1536-well | Photoreceptor-specific nuclear receptor (Homo sapiens), Q9Y5X4 | 320,000 tested, 0.12% active;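 active = percent inhibition above the cutoff of mean plus 3 SD of all tested compounds, set per screening campaign, cut at about 20% in these data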
#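 Material – GST-tagged NR2E3 plus biotinylated RetCOR corepressor · Quantity – NR2E3 fusion 1.35 nM · Times – 5 h incubation at 4 °C · Medium – pH 7.5 Tris-based buffer · Technique – TR-FRET, Eu(K)-anti-GST donor, streptavidin-D2 acceptor, ex 340, em 617/671 nm · Benchmarks – high control biotin, low control 0.6% DMSO · Format – 1536-well plates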
# Rev-erbA mod: modulators of Rev-erb alpha DNA binding, primary screen, biochemical, FITC-DNA, fluorescence polarization, uHTS; Rev-erbα–FITC-DNA binding, 90 min; Nuclear receptor subfamily 1 group D member 1 (Homo sapiens), P20393; activity, % at 10 µM; AID 1259318, 2017; 370,000 tested, 0.79% active;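 active = activity above about 14%, limit read from the data; passing the limit was not always enough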
# PG9 Ab binder: binders of HIV-1 gp120 antibody PG9, primary screen, biochemical, TR-FRET; TR-FRET gp120-PG9 antibody binding; 360,000 tested, 0.43% active; HIV-1 gp120 / PG9 antibody interaction; AID 624416, 2012; inhibition, % at 6.7 µM; in the data active = inhibition above about 8.5%
# PG9 bind confirm: binders of anti-gp120 antibody PG9, confirmation, biochemical, TR-FRET; shares compounds with PG9 Ab binder; TR-FRET PG9 antibody binding; inhibition, % at 6.7 µM; 1,500 tested, 90% active; AID 651571, 2012; in the data active = inhibition above about 9%
# PGV04 Ab binding: binders of control antibody PGV04, counter-screen for PG9 antibody binder project, biochemical, TR-FRET, distinct HIV envelope site. shares compounds with PG9 Ab binder. TR-FRET PGV04 antibody-gp120 binding. 1,500 tested, 95% active. inhibition, % at 6.7 µM. AID 651604, 2012; in the data active = inhibition above about 9.5%
# Hits are given with their value; - = inactive; . = no result shown.
SMILES,NR2E3 ag-1,GalR3 antag,NR2E3 ag-2,Rev-erbA mod,PG9 Ab binder,PG9 bind confirm,PGV04 Ab binding
N#Cc1c(-c2ccccc2)c(C#N)c2nc3ccccc3n2c1N,-,-,-,-,8.8,17.9,24.1
CCCCNC(=O)C[C@H]1C[C@@]2(C(=O)OCC)CCCC3=C2N(CCC3)C1=O,.,.,.,-,.,.,.
COc1ccc(C(=O)n2cnc(N)n2)cc1,-,-,-,-,-,.,.
O=C(NCc1ccc(Cl)cc1)C1C2C=CC3(CN(Cc4ccccc4)C(=O)C13)O2 (centres undefined),.,.,.,-,.,.,.
O=C1C[C@H](C(=O)Nc2ccc(Cl)cc2)[C@@H](c2ccccc2)O1,.,.,.,-,.,.,.
OC[C@@H]1CN(Cc2ccc(F)cc2)C[C@H](n2cnc3c(Nc4ccccc4)ncnc32)O1,-,-,.,-,-,.,.
Cc1nc2ccc(C(=O)OCc3nnc(-c4ccccc4)o3)cc2nc1C,-,-,.,-,-,.,.
CC(=O)c1cc(-c2ccc([N+](=O)[O-])cc2)c(=O)n2c1CCC2,.,.,.,-,.,.,.
O=C(NC1CCCC1)N1CCC(c2nc3ccc(Cl)cc3[nH]2)CC1,.,.,.,-,.,.,.
O=C(CSc1nc2ccccc2c(=O)n1Cc1ccc(Cl)cc1)NCc1cccs1,-,-,-,-,16.6,21.1,30.1
O=C1c2cccc3cccc(c23)C(=O)N1Cc1cccnc1,-,-,-,-,-,.,.
CCOc1ccc(/C(O)=C2/C(=O)C(=O)N(c3ccccn3)C2c2ccc(Cl)cc2)c(C)c1 (centres undefined),-,-,.,-,11,13,19
CC1(C)Cc2c(C#N)c(SCc3ccccc3)nc(N3CCOCC3)c2CO1,-,-,-,-,-,.,.
CN1CCC(N[C@@H](Cc2ccccc2)C(=O)NCC(c2ccccc2)c2ccccc2)(C(=O)NC2CCCCC2)CC1,.,.,.,-,.,.,.
O=S(=O)(Nc1ccccc1)c1ccc(-c2cnc(C3CC3)o2)cc1,-,-,-,-,-,.,.
CCCCCCCCN1CCS(=O)(=O)N(Cc2ccc(C(F)(F)F)cc2)C(C(=O)OC)C1 (centres undefined),.,.,.,-,.,.,.
CS(=O)(=O)c1ccc2nc(NC(=O)Nc3ccccc3F)sc2c1,-,-,-,-,33,27,46
CCOC(=O)c1[nH]c2ccc(OC)cc2c1NC(=S)N1CCN(c2cccc(Cl)c2)CC1,-,-,-,-,55,16,30
COc1ccc(C)cc1NC(=O)COC(=O)c1ccc2c(c1)OCO2,-,-,-,-,24,24,28
CCOc1ncccc1C(=O)Nc1ccc(S(=O)(=O)N2CCCC2)cc1,-,-,-,-,9.6,13,18
COc1ccc(-n2c(SCC(=O)Nc3ccc(S(=O)(=O)Nc4nccs4)cc3)nnc2-c2ccco2)cc1,.,.,.,-,.,.,.
Cc1cn(-c2ccc(Br)cc2)[nH]c1=O,-,-,-,-,10.0,19,21
CCCCCC[C@@H](CCCc1ccccc1OC)CN(CCCC)S(C)(=O)=O,.,.,.,-,.,.,.
OC[C@H]1O[C@@H](Oc2ccc3cc(Br)ccc3c2)[C@H](O)[C@@H](O)[C@H]1O,-,-,-,-,11,17,24
CCc1nnc(NC(=O)CSc2nnc(-c3ccccc3O)n2-c2ccc(C)cc2)s1,-,-,-,-,11,14,22
SMILES,NR2E3 ag-1,GalR3 antag,NR2E3 ag-2,Rev-erbA mod,PG9 Ab binder,PG9 bind confirm,PGV04 Ab binding
COCCNC(=O)c1c[nH]c2ccc(S(=O)(=O)Nc3ccccc3F)cc2c1=O,-,-,-,-,9.6,22,23
O=C(Cn1nnc(-c2ccncc2)n1)Nc1ccc(F)cc1F,.,.,.,-,.,.,.
Cc1ccc(C(=O)NCCNc2nc3cc(C)c(C)cc3cc2C)cc1,-,-,-,-,8.9,18,22
CC(=O)c1ccc(NC(=O)CSc2nc(N)c3cc4c(nc3n2)CCCC4)cc1,-,-,-,-,22,14,26
COC(=O)C1CN(Cc2ccc(OC)cc2)CCS(=O)(=O)N1Cc1ccc(F)cc1 (centres undefined),.,.,.,-,.,.,.
O=C(CSc1nc2ccccc2c(=O)[nH]1)NCc1ccc(Cl)cc1,-,-,-,-,12.3,24.1,27.4
CCCCCn1c2c(c(=N)c3ccccc31)CCC2,-,-,-,-,-,.,.
CCn1c(/C=C/c2c(C)n(CC)c3ccccc23)nc2ccccc2c1=O,-,-,-,-,-,.,.
O=C(COC(=O)c1cn(-c2ccccc2)nc1-c1ccccc1)Nc1ncc(Cl)cc1Cl,-,-,-,-,15,22,33
Cc1cc(C)c2c(N)c(C(=O)Nc3cccc(C)c3C)sc2n1,-,-,-,-,8.9,45.8,69.6
CSc1nc2sc3c(c2c(=S)[nH]1)CC(C)(C)OC3,-,-,.,-,12,44,73
NNc1nc2c(F)cccc2s1,-,-,-,-,-,.,.
O=C(Nc1nc2c(F)cc(F)cc2s1)C1CCN(C(=O)c2ccc(F)cc2)CC1,-,-,-,-,9.1,9.7,17
CC(=O)CSc1nc(-c2cccs2)c(C#N)c(=O)[nH]1,-,-,.,-,49.5,52.7,64.5
CCn1c(SCC(=O)Nc2cc(C)on2)nc2sc3c(c2c1=O)CCCC3,-,-,-,-,9.2,-,24
O=C1C(=O)N(CCCn2ccnc2)C(c2ccc(Cl)cc2)/C1=C(\O)c1ccc2c(c1)OCCO2 (centres undefined),-,-,-,-,27.4,15.8,20.9
COc1ccc(-c2noc(C3CCCN(C(=O)Nc4ccc5c(c4)OCO5)C3)n2)cc1 (centres undefined),.,.,.,-,.,.,.
COC(=O)[C@]12C[C@H](CC(=O)NCc3ccccc3)C(=O)N(Cc3ccc(Cl)cc3Cl)C1=C[C@H](C(C)C)O[C@@H]2C1CC1,.,.,.,-,.,.,.
C#CCCCN([C@@H](CC(C)C)C(=O)OC)S(=O)(=O)c1ccccc1Br,.,.,.,-,.,.,.
CC(C)Oc1ccc(C2C(C(=O)c3ccco3)=C(O)C(=O)N2Cc2cccnc2)cc1 (centres undefined),-,-,-,-,9.3,15,19
CC(C(=O)O)c1ccc(-c2ccccc2)c(F)c1 (centres undefined),-,-,-,-,-,.,.
COc1ccc2c(c1)CNC2CS(=O)(=O)NCc1ccccc1 (centres undefined),.,.,.,-,.,.,.
Cc1ccc(-c2nnc(SCc3ccc([N+](=O)[O-])cc3)n2-c2ccccc2)cc1,.,.,.,-,.,.,.
